Source: PubChem BioAssay
TAG inh = inhibitors of triacylglycerol accumulation, primary screen, cell-based, uHTS, fluorescence, H9c2; H9c2 cells, Nile Red lipid (TAG) fluorescence; cells loaded with 200 µM oleic acid; inhibition, % at 12.5 µM; 0.66% of 230,000 active;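 active = pattern-corrected inhibition of lipid staining of at least 50% with the nuclear-stain viability signal not falling by more than 50%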;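 also: 0% = DMSO wells and 100% = triacsin C control wells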
Hep lipid drop = inhibitors of hepatocyte lipid droplet formation, primary screen, imaging, high-throughput imaging, BODIPY stain; AML12 mouse hepatocytes, oleate lipid droplets; inhibition, % at 6.5 µM; 0.4% of 240,000 active;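 active = lipid droplet intensity inhibited by at least 50%, with more than 500 cells counted; inconclusive = wells with under 300 cells, treated as cytotoxic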
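Assay system: AML12 hepatocytes (mouse); Probe or stimulus: oleic acid at 100 µM to induce lipid droplet formation; Dosing: compound at 6.5 µM only; Schedule: compound with oleate, overnight; Detection: fluorescence imaging, 20x objective, two fields per well; Measure: % inhibition of lipid droplet signal.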
Jurkat NFkB inh = inhibitors of induced NF-kB luciferase reporter, primary screen, TCR NF-kB activation inhibitor project, cell-based, luminescence, uHTS; Jurkat, PMA/ionomycin-induced NF-kB luciferase reporter; inhibition, % at 4 µM; 0.53% of 330,000 active; in the data active = inhibition above about 50%
697 NFkB inh = inhibitors of PMA/ionomycin-induced NF-kB reporter, 697 cells, primary screen, B-cell NF-kB inhibitor project, cell-based, luminescence, uHTS; 697 B-cell NF-kB luciferase reporter, 16 h; inhibition, % at 4 µM; 0.33% of 330,000 active; AID 435022, 2010; in the data active = inhibition above about 35%
aSyn 5UTR inh = MLPCN primary screen, SNCA 5' untranslated region; alpha-synuclein 5'UTR reporter, inhibitor activity; AID 1813, 2009; inhibition, % (tested at 7.5 µM); 0.82% of 300,000 active; in the data active = inhibition above about 60%; inconclusive = no clear call, values can overlap the other calls;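 also: H4 neuroglioblastoma cells stably carrying SNCA 5'UTR luciferase fusion; 0% = DMSO wells and 100% = positive control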
APP 5UTR inh = inhibitors of APP translation via 5'UTR reporter, primary screen, APP 5'UTR luciferase, SH-SY5Y cells | SH-SY5Y APP 5'UTR-luciferase reporter, luminescence | inhibition, % at 2 µM | 0.82% of 190,000 active | AID 1285, 2008;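 active = inhibition above a set limit, derived from the sample mean plus 3 SD, cut at about 45% in these data; inconclusive = one replicate passes the limit while the other fails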
* = called active by the depositor; ? = inconclusive; nt = no result given. This is a sample that favours compounds with a hit; in the whole collection about 1.9% have one here.

SMILES | TAG inh | Hep lipid drop | Jurkat NFkB inh | 697 NFkB inh | aSyn 5UTR inh | APP 5UTR inh
CCCCCCCC(=O)Nc1ccc(C(=O)N/N=C/c2cccc([N+](=O)[O-])c2)cc1 | 172 | nt | 1 | -6 | 76* | 0
O=C(O)CCCc1ccc2c(c1)CCc1ccccc1-2 | nt | nt | 26 | 26 | 109* | nt
COc1ccc(-c2nnc(SCC#N)o2)cc1 | -5 | -6 | -4 | -12 | -35 | 7
Cc1ccc2nc(C)c(C(=O)NN=C3CCN(C)CC3)n2c1 | -2 | -1 | 0 | 9 | 24 | 68*
COC(=O)[C@@]1(Cc2ccc(OC)cc2)[C@@H]2[C@@H](CC(=O)[C@H]2CC(=O)C(=O)N(C)C)CN1C(=O)c1ccccc1 | 0 | -2 | 5 | 14 | 5 | -4
Cc1cc(C)n2nc(SCC(=O)NC(=O)c3ccccc3Cl)nc2n1 | 5 | nt | 3 | 9 | nt | nt
Cc1nn(-c2ccccc2)c(N2CCCC2)c1/C=N/Nc1ccc(S(=O)(=O)Nc2ccccc2)cc1[N+](=O)[O-] | nt | 82* | -3 | -15 | 50 | -11
COc1ccc(S(=O)(=O)Nc2cc(Cl)ccc2OC)cc1 | nt | nt | nt | nt | 44 | 87*
COC(=O)c1ccccc1NC(=O)c1c(O)c2c([nH]c1=O)CCCC2 | 9 | 10 | -10 | -9 | -15 | -17
NC1=C(Cl)C(=O)c2ccccc2C1=O | 66* | nt | nt | nt | nt | nt
COc1ccc(C2NN=C(c3ccc(C)cc3)S2)cc1 (stereo unspecified) | nt | 4 | nt | nt | -172 | nt
CSc1nnc(SCC2=NNC(=O)SC2)s1 | nt | -1 | -12 | 7 | -31 | -15
c1ccc(-c2nn(-c3ccccc3)[n+](-c3ccccc3)n2)cc1 | 11 | nt | nt | nt | nt | nt
O=C(Nc1ccc(OCc2ccccc2Cl)cc1)c1cccnc1 | nt | 1 | 8 | -2 | 90* | nt
O=C(NC1(N2CCOCC2)CC1)c1ccc(Cl)cc1 | nt | 2 | -15 | -2 | -2 | nt
CCN(CC)C(=O)Oc1ccc(Br)c2ccccc12 | nt | -24 | 2 | 1 | 24 | 11
O=C(N/N=C(\Cc1ncc[nH]1)c1ccccc1)c1ccccc1 | nt | 2 | 11 | 18 | 74* | 1
O=C1c2cccc3c([N+](=O)[O-])ccc(c23)C(=O)N1c1ccc(Cl)cn1 | nt | nt | 5 | -10 | 36 | 78*
O=C1C(Cl)=C(N2CCC(C(=O)O)CC2)C(=O)c2ccccc21 | 6 | nt | 5 | 25 | 17 | nt
CN(C)C(=O)CCc1ccc2c3c([nH]c2c1)[C@]1(C)[C@@H](C(=O)N2CCOCC2)C[C@H](CC(=O)NCCN2CCOCC2)C(=O)N1CC3 | 9 | nt | nt | 5 | nt | nt
Oc1cccc(C(Nc2nccs2)c2ccc3cccnc3c2O)c1 (stereo unspecified) | 44 | -13 | 49 | -49 | 132* | 73*
COc1ccc(CCN2CC(C(=O)NCC(=O)Nc3ccc(F)c(F)c3)CC2=O)cc1OC (stereo unspecified) | 4 | nt | 7 | -10 | 10 | nt
COc1ccc(CCNC(=O)COC(=O)/C=C/c2ccc(OCC#N)c(OC)c2)cc1OC | nt | 24 | 17 | 11 | 3 | 8
COc1ccc(C(NC(=O)c2cccnc2)c2cc(Cl)c3cccnc3c2O)cc1OC (stereo unspecified) | nt | nt | -4 | 2 | 76* | 74*
COCCNc1nc(C)cc(-c2cc(C(=O)NCc3ccccc3)on2)n1 | 12 | nt | -6 | 13 | 5 | nt
SMILES | TAG inh | Hep lipid drop | Jurkat NFkB inh | 697 NFkB inh | aSyn 5UTR inh | APP 5UTR inh
O=C(N/N=C\c1ccc(-c2cccc(Cl)c2)o1)C(=O)NC1CCCC1 | 0 | 5 | -12 | -3 | -20 | -2
CN(C[C@H](Cc1ccccc1)N(C[C@@H](CC1CCCCC1)N(CCc1ccccc1)N=O)N=O)N=O | 23 | -10 | 4 | 16 | 26 | -4
Cc1ccc(CSCCNC(=O)c2ccc(C)cc2)cc1 | -13 | -1 | -3 | -7 | -12 | -10
COc1cc(OC)cc(C(=O)Nc2nnc(Cc3ccc(OC)c(OC)c3)s2)c1 | 7 | -7 | 4 | 8 | 10 | 12
CCCN(CCC)S(=O)(=O)c1ccc(C(=O)Nc2nnc(-c3cc(OC)cc(OC)c3)o2)cc1 | 9 | 12 | 9 | -8 | 82* | 4
Cc1cc2c(C)cc(=O)[nH]c2cc1NC(=O)CCl | 33 | -10 | 15 | 18 | -70 | nt
CCCOc1ccccc1C1CC(=O)Nc2cc3c(cc21)OCCO3 (stereo unspecified) | 40 | 0 | 48 | -17 | 103* | 94*
CCOC(=O)c1ccccc1NC(=O)COC(=O)CCC(=O)c1ccccc1 | -7 | -3 | 7 | 8 | 27 | nt
O=C(O)c1ccc2cc(-c3ccccc3)[nH]c2c1 | -6 | nt | -32 | -208 | 66* | nt
CSc1ncc(Cl)c(C(=O)Nc2sc3c(c2C(=O)NCc2ccco2)CCCC3)n1 | nt | nt | nt | nt | nt | -3
Oc1c(C(c2ccccc2Cl)N2CCCC2)ccc2cccnc12 (stereo unspecified) | 62* | -56 | 11 | -7 | 97* | 7
C=CCNC(=S)NNC(=O)c1ccc(OCCC)cc1 | nt | 13 | 0 | -6 | 7 | 0
CCOC(=O)c1c(-c2ccccc2)oc2cc(CN(C)C)c(O)c(CN(C)C)c12 | nt | nt | 16 | -55 | 56 | 53*
O=C(O)c1ccc(N/N=C/c2ccc(-c3ccc(Cl)cc3Cl)o2)cc1 | 53* | 27 | -13 | 8 | -62 | nt
Cc1[nH][nH]c(=O)c1C=Nc1ccc(C(F)(F)F)cc1 | 5 | 5 | -5 | -5 | -77 | 77*
CC[C@]12c3[nH]c4ccccc4c3CCN1C(=O)C(CC(=O)NCCCn1ccnc1)C[C@@H]2C(=O)N1CCN(C(=O)C2CC2)CC1 (stereo partly specified) | -3 | nt | 1 | 3 | nt | nt
CNS(=O)(=O)c1cc2c3c(cccc3c1)C(=O)NC2=O | 10 | 3 | 0 | 4 | 71* | 4
CCOc1cc(C2C(C#N)=C(N)OC(C)=C2C(C)=O)c(Br)c(Br)c1OC(C)C (stereo unspecified) | nt | -4 | -11 | -3 | 21 | 66*
C=CCNc1ncnc2c1ncn2[C@H]1CN(Cc2ccc(-c3ccccc3)cc2)C[C@@H](CO)O1 | 4 | nt | nt | nt | nt | nt
CN(C)/C=N/C1=C(C#N)C(c2cccs2)c2ccc3ccccc3c2O1 (stereo unspecified) | 36 | -121 | nt | nt | nt | 92*
NNC(=O)c1cc(C23CC4CC(CC(C4)C2)C3)[nH]n1 | nt | -20 | -1 | 17 | 5 | nt
O=C(NNC(=O)c1cccnc1SCc1cccc([N+](=O)[O-])c1)c1ccccn1 | nt | -5 | -5 | -37 | 103* | 72*
Cc1cc(C(=O)N2CCN(S(=O)(=O)c3ccc(C)c(C)c3)CC2)no1 | -17 | nt | 9 | -19 | nt | nt
COc1ccc(NC(=O)Cn2nnc(C(=O)NCc3cccs3)c2N)cc1 | nt | 11 | 8 | -6 | 18 | nt
CCC(C)Sc1nnc(NC(=O)c2ccco2)s1 (stereo unspecified) | 9 | nt | nt | nt | -52 | nt
c1ccc(-c2noc(-c3ccccc3-c3ccccc3)n2)cc1 | -12 | -6 | -1 | -11 | -7 | 14
